IDH1 mut inh – inhibitors of human IDH1 R132H. IDH1 R132H reductase, diaphorase/resazurin fluorescence, 60 min. inhibition, % at 10 µM. 0.18% of 70,000 active. AID 624101; in the data active = inhibition above about 34%; inconclusive = no clear call, values can overlap the other calls; inactive = below about 11%;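 note: 0% = DMSO and 100% = no enzyme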
Target sequence (O75874 whole entry R132H): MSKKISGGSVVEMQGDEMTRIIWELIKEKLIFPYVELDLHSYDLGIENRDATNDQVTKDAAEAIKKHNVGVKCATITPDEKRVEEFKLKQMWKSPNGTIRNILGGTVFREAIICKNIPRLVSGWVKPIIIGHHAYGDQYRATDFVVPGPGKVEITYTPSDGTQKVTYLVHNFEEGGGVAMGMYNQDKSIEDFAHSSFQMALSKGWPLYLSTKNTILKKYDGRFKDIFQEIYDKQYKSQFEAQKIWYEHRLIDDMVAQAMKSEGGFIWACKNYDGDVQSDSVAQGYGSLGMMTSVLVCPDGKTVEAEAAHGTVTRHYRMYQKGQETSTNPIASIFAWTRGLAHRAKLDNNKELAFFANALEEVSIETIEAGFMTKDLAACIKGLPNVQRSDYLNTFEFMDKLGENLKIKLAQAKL
T cruzi growth-1 – T. cruzi proliferation inhibition | T. cruzi beta-gal in NIH3T3, GalScreen luminescence, 90 h | inhibition, % at 8.34 µM | 5.9% of 77,000 active | AID 624255;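 active = mean inhibition above about 93%, with at least 55% of replicates each passing it, limit read from the data, passing the limit was not always enough; inconclusive = only one of those two conditions holds; inactive = neither condition holds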
KDM4C inh – KDM4C (human) demethylase inhibition; 0.15% of 96,000 active; GST-KDM4C 2-372, H3K9me3 peptide, LANCE TR-FRET; inhibition, % at 12.5 µM; Q9H3R0;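 active = mean replicate inhibition above about 25%, with at least 55% of replicates also reaching it, limit read from the data, passing the limit was not always enough; inconclusive = only one of those two conditions met; inactive = neither condition met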
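System: N-terminal GST-fused human GASC-1 (KDM4C) fragment, residues 2-372; amount: enzyme final amount 10 nM; incubation: reaction 30 min RT, detection step 1 h RT; medium: HEPES buffer, pH 7.5, plus ascorbate; technique: LANCE TR-FRET, Eu antibody, ULight-streptavidin, EDTA, ex 340 nm, em 618/671 nm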
T cruzi growth-2 – inhibitors of T. cruzi proliferation. shares compounds with T cruzi growth-1. T. cruzi beta-gal in NIH3T3, GalScreen luminescence, 90 h. inhibition, % at 8.35 µM. 72% of 5,600 active. AID 651739;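 active = mean replicate inhibition above about 95% and at least 55% of replicates individually reaching it, limit read from the data; inconclusive = only one of the two criteria is met; inactive = neither criterion is met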
T cruzi growth-3 – Trypanosoma cruzi proliferation inhibition. 21% of 5,600 active. T. cruzi beta-gal in NIH3T3, GalScreen luminescence, 90 h. shares compounds with T cruzi growth-1. inhibition, % at 2.09 µM;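 active = mean inhibition above about 95%, with at least 55% of replicates also reaching it, limit read from the data; inconclusive = meets just one of the two conditions; inactive = meets neither condition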;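 note: plate controls were neutral control median for no effect and positive control median for full effect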
NIH3T3 tox – cytotoxicity in mouse NIH/3T3 fibroblasts. AID 651742. 14% of 5,600 active. NIH/3T3 viability, CellTiter-Glo ATP luminescence, 90 h. cytotoxicity (signal decrease), % at 8.35 µM. shares compounds with T cruzi growth-1;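 active = mean signal decrease across replicates above about 35% based on untreated-well scatter, with enough replicates individually passing, limit read from the data; inconclusive = no rule stated though some were filed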;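 note: 0% = median of neutral control wells and 100% = median of positive control wells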
3T3 cytotox 2 – kills mouse NIH/3T3 fibroblasts. AID 651744. 56% of 5,600 active. inhibition, % at 24.9 µM. shares compounds with T cruzi growth-1. NIH/3T3 viability, CellTiter-Glo ATP luminescence, 90 h;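 active = mean loss of cell viability signal at or above a set limit, and enough replicates individually reaching it; inconclusive = meets only the mean limit or only the replicate share; inactive = meets neither condition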;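 note: 0% = median of neutral control wells and 100% = median of positive control wells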
An asterisk follows results filed as active. Shown is part of a subset that was picked to be rich in hits.

Screening COc1ccc(-c2ccc3c(c2)[C@@H]2[C@@H](CCN2C(=O)c2ccc(F)cc2)[C@@H](CO)N3C)cc1 returned T cruzi growth-1 24.1 and KDM4C inh 1.8.
COc1ccccc1-c1ccc2c(c1)O[C@H](CN(C)S(=O)(=O)c1ccc(F)cc1)[C@H](C)CN([C@H](C)CO)S2(=O)=O was read as IDH1 mut inh 0.3, T cruzi growth-1 102.4*, KDM4C inh -1.4, T cruzi growth-2 103.2*, T cruzi growth-3 84.3, NIH3T3 tox 28.9 and 3T3 cytotox 2 43.2*.
For Cc1ccc(S(=O)(=O)N(C)C[C@@H]2OCCCC[C@H](C)Oc3ccc(NS(=O)(=O)c4ccccc4)cc3C(=O)N([C@H](C)CO)C[C@@H]2C)cc1 the results were T cruzi growth-1 inconclusive and KDM4C inh -0.4.
Screening C[C@@H]1CN([C@H](C)CO)S(=O)(=O)c2ccc(C#CCN(C)C)cc2O[C@@H]1CN(C)Cc1ccc2c(c1)OCO2 returned IDH1 mut inh -1.0, T cruzi growth-1 78.1 and KDM4C inh 3.2.
Screening Cc1ccc(O)c(NC(=S)NC(=O)c2ccc(-c3ccccc3[N+](=O)[O-])o2)c1 returned IDH1 mut inh -0.3.
For CN1C(=O)c2cc(NS(=O)(=O)c3ccc(F)cc3)ccc2OC[C@H]2O[C@H](CC(=O)O)CC[C@H]21 the results were T cruzi growth-1 97.4*, KDM4C inh 3.9, T cruzi growth-2 inconclusive, T cruzi growth-3 28.1, NIH3T3 tox 11.7 and 3T3 cytotox 2 -40.6.
C[C@@H]1CCCCO[C@@H](CN(C)C(=O)Nc2cccc3ccccc23)[C@H](C)CN([C@H](C)CO)C(=O)c2cc(NC(=O)c3ccccc3)ccc2O1 was read as T cruzi growth-1 103.4*, KDM4C inh -1.6, T cruzi growth-2 101.1*, T cruzi growth-3 inconclusive, NIH3T3 tox -18.1 and 3T3 cytotox 2 -6.1.
`O=C(CSc1ncnc2sc(-c3ccccc3)cc12)Nc1ccccc1C(F)(F)F` gave IDH1 mut inh 0.0.
COC(=O)c1cc(OC)c(OC)cc1NC(=O)COc1ccc(Br)cc1Cl was read as IDH1 mut inh 0.1.
For C[C@@H]1CN([C@@H](C)CO)C(=O)c2cc(NS(=O)(=O)c3ccccc3)ccc2O[C@H]1CN(C)Cc1ccc(C(F)(F)F)cc1 the results were T cruzi growth-1 94.3 and KDM4C inh -0.2.
O=C(C1CCC1)N1CCCCN2[C@@H](CO)[C@H](c3ccc(-c4ccncc4)cc3)[C@@H]2C1 was read as T cruzi growth-1 inconclusive, KDM4C inh 4.8, T cruzi growth-2 101.8*, T cruzi growth-3 87.5, NIH3T3 tox 14.7 and 3T3 cytotox 2 inconclusive.
Screening COC(=O)c1sc(N2C(=O)C(=O)C(C(=O)c3ccc(OC)c(C)c3)C2c2ccco2)nc1C (configuration not stated) returned IDH1 mut inh -0.2.
For O=C(NCC[C@H]1CC[C@@H](NC(=O)c2cccnc2)[C@@H](CO)O1)Nc1ccc(F)cc1 the results were IDH1 mut inh 0.3, T cruzi growth-1 53.5 and KDM4C inh -1.2.
Screening Cc1ccc(N(C(C)C(=O)Nc2cccc(Br)c2)S(C)(=O)=O)cc1C (configuration not stated) returned IDH1 mut inh -0.5.
Screening COc1ccc2c(c1)c(CC(=O)OCc1ccccn1)c(C)n2C(=O)c1ccc(Cl)cc1 returned IDH1 mut inh 1.2.
`COCC#Cc1ccc2c(c1)O[C@H](CN(C)CC1CCOCC1)[C@H](C)CN([C@@H](C)CO)S2(=O)=O` gave T cruzi growth-1 12.6 and KDM4C inh -0.3.
C[C@@H]1CN([C@@H](C)CO)S(=O)(=O)c2ccc(C#CC3CC3)cc2O[C@@H]1CN(C)Cc1ccccc1 was read as IDH1 mut inh -1.0, T cruzi growth-1 37.2 and KDM4C inh -1.8.
`C[C@@H]1CCCCO[C@@H](CN(C)Cc2ccccc2)[C@H](C)CN([C@@H](C)CO)C(=O)c2cc(NC(=O)NC3CCCCC3)ccc2O1` gave T cruzi growth-1 -111.8 and KDM4C inh -1.9.
For CC(=O)N(C)C[C@@H]1[C@@H](c2ccc(-c3ccccc3)cc2)[C@H](CO)N1C(=O)C1CC1 the results were T cruzi growth-1 -23.8 and KDM4C inh 0.7.
Screening C[C@H]1CN([C@@H](C)CO)C(=O)c2cc(C#Cc3ccncc3)cnc2O[C@H]1CN(C)S(=O)(=O)c1ccccc1F returned T cruzi growth-1 35.3 and KDM4C inh 4.6.
Cc1c(CCC(=O)O)c(=O)oc2cc(OCc3ccc(Cl)c(Cl)c3)ccc12 was read as IDH1 mut inh -0.1.
`C[C@@H]1CCCCO[C@@H](CN(C)Cc2ccc3c(c2)OCO3)[C@H](C)CN([C@H](C)CO)C(=O)c2cc(NC(=O)Cc3ccccc3)ccc2O1` gave T cruzi growth-1 62.9 and KDM4C inh -0.4.
`C[C@@H]1CN([C@@H](C)CO)C(=O)c2cc(C#Cc3ccccc3F)cnc2O[C@@H]1CN(C)S(=O)(=O)c1ccccc1F` gave IDH1 mut inh -3.0, T cruzi growth-1 98.4*, KDM4C inh -4.9, T cruzi growth-2 95.4*, T cruzi growth-3 80.2, NIH3T3 tox 56.1* and 3T3 cytotox 2 60.8*.
For C[C@@H]1CN([C@H](C)CO)C(=O)CCCn2cc(nn2)CO[C@H]1CN(C)C(=O)c1ccc2ccn(C)c2c1 the results were IDH1 mut inh -1.0, T cruzi growth-1 inconclusive, KDM4C inh 0.2, T cruzi growth-2 -1.4, T cruzi growth-3 -6.0, NIH3T3 tox -14.6 and 3T3 cytotox 2 -16.9.
Screening O=C(CCCC(=O)Nc1ccc2ccccc2c1)Nc1ccc2ccccc2c1 returned IDH1 mut inh 0.3.
For COc1ccc(S(=O)(=O)Nc2ccc3c(c2)CC(=O)N([C@H](C)CO)C[C@H](C)[C@H](CN(C)Cc2ccccc2)O3)cc1 the results were T cruzi growth-1 71.0 and KDM4C inh 0.0.
Screening COc1ccccc1C#Cc1ccc2c(c1)[C@H]1[C@H](CCN1C(=O)c1ccc(F)cc1)[C@@H](CO)N2 returned KDM4C inh -3.2.
Screening C[C@@H]1CCCCO[C@@H](CN(C)S(=O)(=O)c2cccs2)[C@@H](C)CN([C@H](C)CO)C(=O)c2cc(NS(=O)(=O)c3ccc(Cl)cc3)ccc2O1 returned IDH1 mut inh 1.0, T cruzi growth-1 inconclusive, KDM4C inh -0.4, T cruzi growth-2 106.1*, T cruzi growth-3 72.3, NIH3T3 tox 0.0 and 3T3 cytotox 2 38.5*.
O=S(=O)(Cc1ccccc1)N1CCCCN2[C@H](CO)[C@@H](c3ccc(-c4ccc(F)cc4)cc3)[C@H]2C1 was read as T cruzi growth-1 inconclusive, KDM4C inh -0.1, T cruzi growth-2 103.4*, T cruzi growth-3 66.5, NIH3T3 tox 34.8* and 3T3 cytotox 2 104.7*.
